Calls of active or inactive are those of the source.
How the values were obtained:
[1] = Cytotoxicity against human HeLa cells assessed as reduction in cell viability incubated for 24 hrs by CellTiter-Blue assay; format: cell-based
Method in brief: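 Viability by CellTiter-Blue in HeLa or Huh-7 cells exposed to compound dilutions. Plates run in parallel with the reporter assay (HeLa) or the virus titer assay (Huh-7).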

[2] = biological target: Genome polyprotein (dengue virus type 2) (UniProt P29990); assay: Inhibition of DENV2 NS2B-NS3 protease expressed in Escherichia coli BL21 lambda(DE3) using FRET substrate preincubated with enzyme for 15 mins in presence of detergent CHAPS followed by substrate addition for 15 mins by fluorescence based analysis; conditions: time 30.0 min
[3] = biological target: Prothrombin (Homo sapiens) (UniProt P00734); assay: Inhibition of thrombin in human plasma using Boc-Val-Pro-Arg-AMC as substrate at 25 uM preincubated with enzyme for 15 mins followed by substrate addition and measured for 15 mins by fluorimetric assay; format: cell-free; conditions: time 30.0 min
[4] = biological target: Genome polyprotein (dengue virus type 2) (UniProt P29990); assay: Inhibition of NS2B-NS3 protease in DENV2proHeLa system assessed as inhibition of luciferase signal at 12.5 uM incubated for 24 hrs by luciferase reporter gene assay; format: cell-based; conditions: HeLa
Method in brief: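 Stable DENV2proHeLa cells seeded at 2 × 10⁴/well and dosed immediately, then incubated 24 h at 37 °C. Cells lysed 15 min at room temperature. Luciferase read with coelenterazine (2.75 μM in PBS) injection, luminescence 5 s. Triplicates; percent inhibition calculated relative to untreated control; background from cell-free wells.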

Trypsin (Homo sapiens) = Trypsin (Homo sapiens) (UniProt P07477+P07478+P35030); assay: Inhibition of trypsin (unknown origin) using Boc-Val-Pro-Arg-AMC as substrate at 50 uM preincubated with enzyme for 15 mins followed by substrate addition and measured for 15 mins by fluorimetric assay; format: protein assay; conditions: time 30.0 min
Genome polyprotein = Genome polyprotein (dengue virus type 2, UniProt P29990); assay: Inhibition of NS2B-NS3 protease in DENV2proHeLa system assessed as inhibition of luciferase signal incubated for 24 hrs by luciferase reporter gene assay; format: cell-based, HeLa
Method in brief: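 HeLa cells stably carrying the reporter system, 2 × 10⁴ per well, given inhibitor at seeding and held 24 h at 37 °C. Cells lysed 15 min at room temperature. Luciferase read for 5 s after injecting coelenterazine (2.75 μM in PBS). Triplicate wells per concentration; percent inhibition taken against untreated cells. EC50/EC90 from 4-parameter dose-response fit, background from cell-free wells subtracted.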

NC(=O)c1ccc(CNC(=O)[C@@H](NC(=O)Cc2ccc(-c3ccccc3)cc2)c2ccc(OCc3ccccc3)cc2)cc1
CC50 at 24 h [1]: > 50 µM | inhibition [2]: Active | inhibition [3]: inactive | inhibition [4]: 25% | inhibition (Trypsin (Homo sapiens)): inactive

CCCCCCN[C@H](C(=O)NCc1ccc(C(N)=O)cc1)c1ccc(OCc2ccccc2)cc1
CC50 at 24 h [1]: > 50 µM | inhibition [2]: Active | inhibition [3]: inactive | inhibition [4]: 19% | inhibition (Trypsin (Homo sapiens)): inactive

CCCCCC(=O)N[C@@H](C(=O)NCc1ccc(C(N)=O)cc1)c1ccc(OCc2ccc(Cl)c(Cl)c2)cc1
CC50 at 24 h [1]: > 50 µM | inhibition [2]: Active | inhibition [3]: inactive | inhibition [4]: 19% | inhibition (Trypsin (Homo sapiens)): inactive

CCCCCC(=O)N[C@H](C(=O)NCc1ccc(NC(C)=O)cc1)c1ccc(OCc2ccccc2)cc1
CC50 at 24 h [1]: > 100 µM | inhibition [3]: inactive | EC50 (Genome polyprotein): 14 µM | inhibition [4]: 55% | inhibition (Trypsin (Homo sapiens)): inactive

CCCCCCCC(=O)N[C@H](C(=O)Nc1cccc(C(N)=O)c1)c1ccc(OCc2ccccc2)cc1
CC50 at 24 h [1]: > 12.5 µM | inhibition [3]: inactive | EC50 (Genome polyprotein): 2.2 µM | inhibition [4]: 66% | inhibition (Trypsin (Homo sapiens)): inactive

CCCC[C@H](NC(C)=O)C(=O)N[C@H](C(=O)NCc1ccc(C(N)=O)cc1)c1ccc(OCc2ccccc2)cc1
CC50 at 24 h [1]: > 50 µM | inhibition [2]: Active | inhibition [3]: inactive | inhibition [4]: 16% | inhibition (Trypsin (Homo sapiens)): inactive

CCCCC(=O)N[C@H](C(=O)NCc1ccc(C(N)=O)cc1)c1ccc(OCc2ccccc2)cc1
CC50 at 24 h [1]: > 100 µM | inhibition [3]: inactive | EC50 (Genome polyprotein): 14 µM | inhibition [4]: 38% | inhibition (Trypsin (Homo sapiens)): inactive

NC(=O)c1cccc(NC(=O)[C@@H](NC(=O)c2cccc(C(=O)N3CCOCC3)c2)c2ccc(OCc3ccccc3)cc2)c1
CC50 at 24 h [1]: > 100 µM | inhibition [3]: inactive | EC50 (Genome polyprotein): 23 µM | inhibition [4]: 35% | inhibition (Trypsin (Homo sapiens)): inactive

CCCCCC(=O)N[C@H](C(=O)Nc1cccc(C(N)=O)c1)c1ccc(OCc2ccccc2)cc1
CC50 at 24 h [1]: > 50 µM | inhibition [2]: Active | inhibition [3]: inactive | EC50 (Genome polyprotein): 4.6 µM | inhibition [4]: 76% | inhibition (Trypsin (Homo sapiens)): inactive

NC(=O)c1ccc(CNC(=O)[C@@H](NC(=O)CCc2ccccc2)c2ccc(OCc3ccccc3)cc2)cc1
CC50 at 24 h [1]: > 50 µM | inhibition [3]: inactive | EC50 (Genome polyprotein): 12 µM | inhibition [4]: 57% | inhibition (Trypsin (Homo sapiens)): inactive

CCCCCC(=O)N[C@H](C(=O)NCCc1ccc(O)cc1)c1ccc(OCc2ccccc2)cc1
CC50 at 24 h [1]: > 25 µM | inhibition [3]: inactive | EC50 (Genome polyprotein): 10 µM | inhibition [4]: 58% | inhibition (Trypsin (Homo sapiens)): inactive

NC(=O)c1cccc(NC(=O)[C@@H](NC(=O)c2cccc(Oc3ccccc3)c2)c2ccc(OCc3ccccc3)cc2)c1
CC50 at 24 h [1]: > 100 µM | inhibition [2]: Active | inhibition [3]: inactive | EC50 (Genome polyprotein): 1.7 µM | inhibition [4]: 84% | inhibition (Trypsin (Homo sapiens)): inactive

COc1cccc(COc2ccc([C@H](NC(=O)c3ccc(C(=O)c4ccccc4)cc3)C(=O)Nc3cccc(C(N)=O)c3)cc2)c1
CC50 at 24 h [1]: > 100 µM | inhibition [2]: Active | inhibition [3]: inactive | EC50 (Genome polyprotein): 1.2 µM | inhibition [4]: 79% | inhibition (Trypsin (Homo sapiens)): inactive

NC(=O)c1ccc(CNC(=O)[C@@H](NC(=O)c2cc3ccccc3s2)c2ccc(OCc3ccccc3)cc2)cc1
CC50 at 24 h [1]: > 50 µM | inhibition [3]: inactive | EC50 (Genome polyprotein): 6.6 µM | inhibition [4]: 71% | inhibition (Trypsin (Homo sapiens)): inactive

NC(=O)c1cccc(NC(=O)[C@@H](NC(=O)c2ccc(C(=O)N3CCOCC3)cc2)c2ccc(OCc3ccccc3)cc2)c1
CC50 at 24 h [1]: > 100 µM | inhibition [3]: inactive | EC50 (Genome polyprotein): 15 µM | inhibition [4]: 40% | inhibition (Trypsin (Homo sapiens)): inactive

NC(=O)c1cccc(NC(=O)[C@@H](NC(=O)c2ccc(-c3ccccc3)cc2)c2ccc(OCc3ccccc3)cc2)c1
CC50 at 24 h [1]: > 100 µM | inhibition [3]: inactive | EC50 (Genome polyprotein): 1.7 µM | inhibition [4]: 79% | inhibition (Trypsin (Homo sapiens)): inactive

NC(=O)c1cccc(NC(=O)[C@@H](NC(=O)c2ccc(Oc3ccccc3)cc2)c2ccc(OCc3c(Cl)cccc3Cl)cc2)c1
CC50 at 24 h [1]: > 50 µM | inhibition [2]: Active | inhibition [3]: inactive | EC50 (Genome polyprotein): 2.2 µM | inhibition [4]: 71% | inhibition (Trypsin (Homo sapiens)): inactive

CCCCCC(=O)N[C@H](C(=O)NCc1ccc(C(N)=O)cc1)c1ccc(OCc2ccc(C(F)(F)F)cc2)cc1
CC50 at 24 h [1]: > 100 µM | inhibition [3]: inactive | EC50 (Genome polyprotein): 9.8 µM | inhibition [4]: 53% | inhibition (Trypsin (Homo sapiens)): inactive

CCCCCC(=O)N[C@H](C(=O)Nc1ccc(C(N)=O)cc1)c1ccc(OCc2ccccc2)cc1
CC50 at 24 h [1]: > 12.5 µM | inhibition [3]: inactive | EC50 (Genome polyprotein): 7 µM | inhibition [4]: 58% | inhibition (Trypsin (Homo sapiens)): inactive

CCCCCC(=O)N[C@H](C(=O)Nc1ccc(CO)cc1)c1ccc(OCc2ccccc2)cc1
CC50 at 24 h [1]: > 50 µM | inhibition [3]: inactive | EC50 (Genome polyprotein): 18 µM | inhibition [4]: 48% | inhibition (Trypsin (Homo sapiens)): inactive

CCCCCC(=O)N[C@H](C(=O)NCc1ccc(C(N)=O)cc1)c1ccc(OCc2ccc(C(C)(C)C)cc2)cc1
CC50 at 24 h [1]: > 12.5 µM | inhibition [2]: Active | inhibition [3]: inactive | inhibition [4]: < 10% | inhibition (Trypsin (Homo sapiens)): inactive

NC(=O)c1cccc(NC(=O)[C@@H](NC(=O)c2ccc3ccccc3c2)c2ccc(OCc3ccccc3)cc2)c1
CC50 at 24 h [1]: > 100 µM | inhibition [3]: inactive | EC50 (Genome polyprotein): 4.5 µM | inhibition [4]: 71% | inhibition (Trypsin (Homo sapiens)): inactive

CCCCCC(=O)N[C@H](C(=O)NCCc1ccc(C(N)=O)cc1)c1ccc(OCc2ccccc2)cc1
CC50 at 24 h [1]: > 100 µM | inhibition [3]: inactive | EC50 (Genome polyprotein): 7.7 µM | inhibition [4]: 62% | inhibition (Trypsin (Homo sapiens)): inactive

CCCCCC(=O)N[C@H](C(=O)NCc1ccc(C(N)=O)cc1)c1ccc(OCc2ccc(O)cc2)cc1
CC50 at 24 h [1]: > 50 µM | inhibition [2]: Active | inhibition [3]: inactive | inhibition [4]: 43% | inhibition (Trypsin (Homo sapiens)): inactive

CCCCCC(=O)N[C@H](C(=O)NCc1ccc(C(=O)NN)cc1)c1ccc(OCc2ccccc2)cc1
inhibition [2]: Active | inhibition [3]: inactive | inhibition (Trypsin (Homo sapiens)): inactive

NCc1ccc(C(=O)N[C@H](C(=O)NCc2ccc(C(N)=O)cc2)c2ccc(OCc3ccccc3)cc2)cc1
CC50 at 24 h [1]: > 50 µM | inhibition [3]: inactive | EC50 (Genome polyprotein): 29 µM | inhibition [4]: 24% | inhibition (Trypsin (Homo sapiens)): inactive

NC(=O)c1cccc(NC(=O)[C@@H](NC(=O)c2ccc(Oc3ccccc3)cc2)c2ccc(Oc3ccccc3)cc2)c1
CC50 at 24 h [1]: > 50 µM | inhibition [3]: inactive | EC50 (Genome polyprotein): 2.9 µM | inhibition [4]: 73% | inhibition (Trypsin (Homo sapiens)): inactive

NC(=O)c1cccc(NC(=O)[C@@H](NC(=O)c2ccc(Oc3cccc(Cl)c3)cc2)c2ccc(OCc3ccccc3)cc2)c1
CC50 at 24 h [1]: > 100 µM | inhibition [3]: inactive | EC50 (Genome polyprotein): 1 µM | inhibition [4]: 87% | inhibition (Trypsin (Homo sapiens)): inactive

— ChEMBL document CHEMBL4811254, “Beyond Basicity: Discovery of Nonbasic DENV-2 Protease Inhibitors with Potent Activity in Cell Culture” (J Med Chem, 2021)
